Data set [1] concerns Rattus norvegicus. The experiment in a line: Anti-inflammatory activity in Wistar rat model of Freund's complete adjuvant-induced rheumatoid arthritis model assessed as reduction in paw swelling at 1 mg/kg, po dosed every day from day 16 after initial inflammation. It is filed as functional, organism-based. An outline of the steps: (§1)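 Wistar rats with Freund's complete adjuvant-induced arthritis, 30 randomized into 5 groups; oral daily dosing from day 16 after initial inflammation, reference 1 mg/kg, test 10, 20, 40 mg/kg; paw swelling degree tracked over days; P < .05 vs model group.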

Data set [2] has as its system Rattus norvegicus. The experiment in a line: Anti-inflammatory activity in Wistar rat model of Freund's complete adjuvant-induced rheumatoid arthritis model assessed as reduction in paw swelling at 1 mg/kg, po dosed every day from day 16 after initial inflammation and measured after 10 days. In kind it is functional, organism-based. In short, it runs like this:
as §1

The nature of data set [3]: Drug level in HEPES buffer at pH 7.4 treated with 2-(2-(2-(dimethylamino)ethoxy)ethoxy)ethyl 4-(1-phenyl-1H-tetrazol-5-ylthio)butylcarbamodithioate assessed as active compound formation measured during 2 to 30 hrs by HPLC method. It is filed as physicochemical. In short, it runs like this:
(§2)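 Prodrug incubated in HEPES buffer at pH 4.4 or pH 7.4; concentrations of prodrug and released isothiocyanate followed over time (up to 24 h and beyond) to build concentration–time curves.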

A short description of data set [4]: Drug level in mouse plasma treated with 2-(2-(2-(dimethylamino)ethoxy)ethoxy)ethyl 4-(1-phenyl-1H-tetrazol-5-ylthio)butylcarbamodithioate assessed as active compound formation measured after 24 hrs by HPLC method. In kind it is ADME, cell-free.
Data set [5] in a line: Drug level in HEPES buffer at pH 7.4 treated with 2-(2-(2-(dimethylamino)ethoxy)ethoxy)ethyl 4-(1-phenyl-1H-tetrazol-5-ylthio)butylcarbamodithioate assessed as active compound formation measured at 2 hrs by HPLC method. It is filed as physicochemical. The following applies: pH 7.4, 2 h. In short, it runs like this: as §2
The species entered for data set [6] is Danio rerio. The experiment in a line: Anti-inflammatory activity in EGFP transgenic Zebrafish model of neutrophil inflammation assessed as reduction in number of neutrophil migration at 30 ug/ml incubated for 3 hrs by stereofluorescence microscopy. It is filed as functional, organism-based. In short, it runs like this: (§3)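 72 h post-fertilization EGFP transgenic zebrafish, 24 larvae split into 4 groups (vehicle control, reference, two test articles); compound added to culture wells for 3 h; migrating neutrophils counted; P vs control by statistical comparison.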

Data set [7] can be described thus: Prodrug conversion in mouse plasma assessed as formation of 1-isothiocyanato-4-(methylsulfinyl)butane measured after 24 hrs by HPLC method. It is filed as ADME, cell-free.
Data set [8] in a line: Stability in HEPES buffer at pH 4.4 measured within 24 hrs by HPLC method. It is filed as physicochemical. The following applies: pH 4.4, 24 h. An outline of the steps: as §2
Data set [9] can be described thus: Half life in mouse plasma by HPLC method. It is filed as ADME, cell-free.
The nature of data set [10]: Prodrug conversion in mouse plasma assessed as Tmax for formation of 1-isothiocyanato-4-(methylsulfinyl)butane measured after 24 hrs by HPLC method. In kind it is ADME, cell-free.
The nature of data set [11]: Stability in mouse plasma assessed as time duration for complete drug degradation by HPLC method. It is filed as ADME, cell-free.
The species entered for data set [12] is Danio rerio. The data set is described as follows: Anti-inflammatory activity in EGFP transgenic Zebrafish model of neutrophil inflammation assessed as reduction in number of neutrophil migration at 5 ug/ml incubated for 3 hrs by stereofluorescence microscopy. It is filed as functional, organism-based. In short, it runs like this:
as §3

The species entered for data set [13] is Danio rerio. The experiment in a line: Potency index, ratio of dexamethasone to test compound anti-inflammatory activity in EGFP transgenic Zebrafish model of neutrophil inflammation assessed as reduction in number of neutrophil migration incubated for 3 hrs by stereofluorescence microscopy. In kind it is functional.
The nature of data set [14]: Prodrug conversion in mouse plasma assessed as formation of 5-(4-isothiocyanatobutylthio)-1-phenyl-1H-tetrazole measured after 24 hrs by HPLC method. It is filed as ADME, cell-free.
Data set [15] has as its system Rattus norvegicus. The experiment in a line: Toxicity in Wistar rat model of Freund's complete adjuvant-induced rheumatoid arthritis model assessed as increase in body weight at 40 mg/kg, po dosed every day from day 16 after initial inflammation (reference value: 84.6 g). In kind it is organism-based. The following applies: in vivo.
Data set [16] is filed under the species Danio rerio. The data set is described as follows: Anti-inflammatory activity in EGFP transgenic Zebrafish model of neutrophil inflammation assessed as reduction in number of neutrophil migration at 0.5 ug/ml incubated for 3 hrs by stereofluorescence microscopy. It is filed as functional, organism-based. An outline of the steps: as §3
The test system of data set [17] is Rattus norvegicus. The experiment in a line: Toxicity in Wistar rat model of Freund's complete adjuvant-induced rheumatoid arthritis model assessed as increase in body weight at 10 mg/kg, po dosed every day from day 16 after initial inflammation (reference value: 84.6 g). In kind it is organism-based. The note with it: in vivo.
The test system of data set [18] is Mus musculus. The data set is described as follows: Toxicity in Kunming white mouse assessed as effect on body weight at 200 mg/kg, po dosed everyday for 5 weeks measured from day 30 onwards. In kind it is organism-based. The following applies: in vivo, 840 h. In short, it runs like this: (§4)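 Mice were dosed orally once daily at 200 mg/kg for 5 weeks alongside an untreated control group. Survival and body weight were recorded over the dosing period and compared with controls.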

Data set [19] concerns Mus musculus. The experiment in a line: Toxicity in Kunming white mouse assessed as survival at 200 mg/kg, po dosed everyday for 5 weeks. It is filed as organism-based. The following applies: in vivo, 840 h. In short, it runs like this:
as §4

The subject of data set [20] is Rattus norvegicus. The experiment in a line: Anti-inflammatory activity in Wistar rat model of Freund's complete adjuvant-induced rheumatoid arthritis model assessed as reduction in paw swelling at 10 mg/kg, po dosed every day from day 16 after initial inflammation and measured after 10 days. In kind it is functional, organism-based. In short, it runs like this:
as §1

Data set [21] has as its system Rattus norvegicus. The experiment in a line: Toxicity in Wistar rat model of Freund's complete adjuvant-induced rheumatoid arthritis model assessed as increase in body weight at 20 mg/kg, po dosed every day from day 16 after initial inflammation (reference value: 84.6 g). In kind it is organism-based. The note with it: in vivo.
In data set [22] the test system is Rattus norvegicus. The experiment in a line: Anti-inflammatory activity in Sprague-Dawley rat model of carrageenan-induced paw edema assessed as reduction in hind paw volume at 10 to 50 mg/kg, po dosed for 2 times at 6 hrs after carrageenan injection measured after 8 to 10 hrs. The note with it: in the assay text read “at 2 and 6 hrs” for “at 6 hrs”. In kind it is functional, organism-based. In short, it runs like this: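 Sprague-Dawley rats, 30 randomized into 5 groups (6 per group); oral dosing twice, at 2 h and 6 h after finishing carrageenan injection into paw; reference 5 mg/kg, test 10, 20, 50 mg/kg; swelling followed over time (to 10 h); significance vs model group.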

Data set [23] deals with Rattus norvegicus. The experiment in a line: Anti-inflammatory activity in Wistar rat model of Freund's complete adjuvant-induced rheumatoid arthritis model assessed as reduction in paw swelling at 10 to 40 mg/kg, po dosed every day from day 16 after initial inflammation. It is filed as functional, organism-based. In short, it runs like this:
as §1

Data set [24] in a line: Prodrug conversion in mouse plasma assessed as Tmax for formation of 5-(4-isothiocyanatobutylthio)-1-phenyl-1H-tetrazole measured after 24 hrs by HPLC method. In kind it is ADME, cell-free.
For data set [25], the system named is Rattus norvegicus. The data set is described as follows: Anti-inflammatory activity in Wistar rat model of Freund's complete adjuvant-induced rheumatoid arthritis model assessed as reduction in paw swelling at 10 to 20 mg/kg, po dosed every day from day 16 after initial inflammation and measured after 10 days. In kind it is functional, organism-based. In short, it runs like this: as §1

A short description of data set [26]: clinical. The following applies: human, in vivo.
A short description of data set [27]: in vivo. The note with it: rat.

Calls of active or inactive are those of the source. The rule behind the calls is not given here.

Regarding `CN(Cc1cnc2nc(N)nc(N)c2n1)c1ccc(C(=O)N[C@@H](CCC(=O)O)C(=O)O)cc1`, the outcome in [1] and in [2] was Active.

Regarding `S=C=NCCCCSc1nnnn1-c1ccccc1`, the Drug uptake entry in data set [3], in data set [4] and in data set [5] was “Active” throughout.

Consider `C[C@@H]1C[C@H]2[C@@H]3CCC4=CC(=O)C=C[C@]4(C)[C@@]3(F)[C@@H](O)C[C@]2(C)[C@@]1(O)C(=O)CO`, for which, in data set [6], the outcome was Active.

One may read the half-life as how long it takes for the measured level to halve. Read a low half-life as rapid decline. One may read the Tmax as the time at which the peak concentration occurs. As to `CN(C)CCOCCOCCSC(=S)NCCCC[S+](C)[O-]` (stereo not given), the Drug metabolism result in [7] is recorded as “Metabolite_Detected”. For the same molecule, the Stability result in data set [8] is “Stable”. In addition, the half-life in [9] is 6 h. Also, the time to peak (Tmax) in data set [10] was 2 h. The Time in [11] came out at 24 h. For the same molecule, in data set [12], the result was Active.

With `CN(C)CCOCCOCCSC(=S)NCCCCSc1nnnn1-c1ccccc1`, the Ratio in data set [13] stood at 300. In addition, the Drug metabolism entry in data set [14] is listed as “Metabolite_Detected”. In addition, the Stability result in data set [8] was “Stable”. The half-life in [9] was 6 h. In addition, the Activity is reported as 58.2 g in data set [15]; 80.8 g in [17]; “Non-Toxic” in [18]; “Non-Toxic” in data set [19]; 70.8 g in data set [21]. In addition, the outcome in data set [16], in data set [20], in data set [22], in data set [23] and in data set [25] was Active. Moreover, the Time in [11] came to 10 h. The Tmax in data set [24] was found to be 2 h.

For the molecule `C[S+]([O-])CCCCN=C=S` (stereo not given) [SULFORAPHANE], the half-life is 1.77 h in data set [26] and 2.2 h in data set [27].
